Measurements as given in ChEMBL document CHEMBL3612002, “Identification of A Novel Small-Molecule Binding Site of the Fat Mass and Obesity Associated Protein (FTO)” (J Med Chem, 2015).
Activity calls are given as the source filed them. The calls are words filed in the database; no cut-off is given here.

Assays:
[1] = target: T1, Alpha-ketoglutarate-dependent dioxygenase FTO (Homo sapiens, UniProt Q9C0B1); assay: Inhibition of FTO (unknown origin) (31 to 505 residues) expressed in Escherichia coli BL21 (DE3) cells assessed as reduction in 3-meT substrate demethylation by measuring demethylation ratio at 80 uM incubated for 17 hrs at 16 degC by HPLC method; design: scale not given: the % may be the effect or the level left
Procedure, shortened: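 Preliminary screen with FTO and 3meT substrate (0.1 mg/mL stock) in MES, FeSO4, αKG and L-ascorbate; inhibitor added from a 4 mM DMSO stock, with DMSO alone as control. Incubated 17 h at 16 °C, centrifuged, then analysed by C18 reverse-phase HPLC (water/methanol gradient). Demethylated fraction of substrate reported.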
Target sequence in this assay (Q9C0B1 whole entry, looked up, the tested form may be a part): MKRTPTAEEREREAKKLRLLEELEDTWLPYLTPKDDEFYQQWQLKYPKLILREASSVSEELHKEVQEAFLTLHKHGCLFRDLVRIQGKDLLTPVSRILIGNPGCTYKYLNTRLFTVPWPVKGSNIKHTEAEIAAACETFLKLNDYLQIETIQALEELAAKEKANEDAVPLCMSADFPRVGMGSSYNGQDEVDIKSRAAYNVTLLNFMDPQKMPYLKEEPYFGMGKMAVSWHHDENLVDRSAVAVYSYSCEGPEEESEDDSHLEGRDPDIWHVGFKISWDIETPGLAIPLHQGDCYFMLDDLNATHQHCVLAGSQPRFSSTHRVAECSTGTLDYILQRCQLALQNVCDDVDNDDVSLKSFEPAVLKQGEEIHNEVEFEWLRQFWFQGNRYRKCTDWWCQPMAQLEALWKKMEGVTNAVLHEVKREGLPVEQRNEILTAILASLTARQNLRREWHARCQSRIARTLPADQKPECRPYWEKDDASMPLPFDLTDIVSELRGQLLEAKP

[2] = target: T1, Alpha-ketoglutarate-dependent dioxygenase FTO; assay: Binding affinity to FTO (unknown origin) (31 to 505 residues) expressed in Escherichia coli BL21 (DE3) by ITC method
Procedure, shortened: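 ITC at 25 °C. Cell contained 140 μM FTO (residues 31–505, His/Ni-resin and ion-exchange purified from E. coli BL21(DE3) after IPTG induction) in 25 mM HEPES pH 7.5, 100 mM NaCl, 10 mM β-mercaptoethanol, 10% DMSO. Titrant was the same buffer with 1.5 mM ligand, given as one 0.4 μL then 2.0 μL injections every 150 s at 750 rpm. Buffer-only dilution heats subtracted before fitting Kd.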
Target sequence in this assay (Q9C0B1 whole entry, the tested form may be a part): as the sequence (Q9C0B1 whole entry, looked up, the tested form may be a part) above

[3] = target: T1, Alpha-ketoglutarate-dependent dioxygenase FTO; settings: 3T3-L1, 10 uM
Target sequence in this assay (Q9C0B1 whole entry, looked up, the tested form may be a part): as above

[4] = target: T1, Alpha-ketoglutarate-dependent dioxygenase FTO; assay: biochemical
Target sequence in this assay (Q9C0B1 whole entry, the tested form may be a part): as the sequence (Q9C0B1 whole entry, looked up, the tested form may be a part) above

[5] = Cytotoxicity against mouse 3T3L1 cells assessed as effect on cell morphology at 1 to 20 uM incubated for 8 days; format: cell-based; settings: 3t3-l1, 192 h
Procedure, shortened: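 3T3-L1 preadipocytes were exposed to 1, 10 or 20 μM for 8 days. Cell health was judged from morphology.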

[6] = tested on: Alpha-ketoglutarate-dependent dioxygenase FTO (Homo sapiens), Q9C0B1 [R96Q]; settings: 3T3-L1, 10 uM
[7] = target: Alpha-ketoglutarate-dependent dioxygenase FTO (Mus musculus) (UniProt Q8BGW1); assay: Inhibition of FTO in mouse 3T3L1 cells increase in […] m6A modified mRNA levels at 10 uM incubated for 48 hrs by dot blot method; format: cell-based; settings: 3T3-L1
Procedure, shortened: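 3T3-L1 preadipocytes stably transfected with empty pcDNA3.1, WT-FTO or R96Q-FTO were grown in high-glucose DMEM/10% FBS. Post-confluent cells were differentiated 48 h with insulin, dexamethasone and IBMX, then given 10 μM compound plus insulin for 48 h. mRNA m6A was quantified as relative integrated optical density; mean ± SEM, n = 4.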

[8] = target: T1, Alpha-ketoglutarate-dependent dioxygenase FTO; settings: BL21-DE3, 80 uM
Target sequence in this assay (Q9C0B1 whole entry, looked up, the tested form may be a part): as above

Alpha-ketoglutarate-dependent dioxygenase FTO (Mus musculus), sequence (Q8BGW1 whole entry): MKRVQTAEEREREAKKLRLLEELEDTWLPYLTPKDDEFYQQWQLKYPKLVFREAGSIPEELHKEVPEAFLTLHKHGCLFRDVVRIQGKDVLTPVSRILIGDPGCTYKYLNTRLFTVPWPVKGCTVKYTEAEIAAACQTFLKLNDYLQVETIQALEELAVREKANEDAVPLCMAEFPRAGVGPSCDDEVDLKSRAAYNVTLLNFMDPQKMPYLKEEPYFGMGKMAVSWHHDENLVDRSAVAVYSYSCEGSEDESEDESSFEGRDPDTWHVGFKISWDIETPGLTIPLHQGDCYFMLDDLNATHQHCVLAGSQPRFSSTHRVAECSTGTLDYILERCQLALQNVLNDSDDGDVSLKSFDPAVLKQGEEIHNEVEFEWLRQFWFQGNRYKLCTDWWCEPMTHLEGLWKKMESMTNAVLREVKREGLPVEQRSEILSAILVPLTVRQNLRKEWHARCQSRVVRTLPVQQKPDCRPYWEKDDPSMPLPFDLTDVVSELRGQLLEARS
Alpha-ketoglutarate-dependent dioxygenase FTO (Homo sapiens), Q9C0B1 [R96Q], sequence (Q9C0B1 whole entry R96Q): as the sequence (Q9C0B1 whole entry, looked up, the tested form may be a part) above, with R96Q counted along it

With O=C(Nc1cc(Cl)c(O)cc1O)C1(c2cccc(Br)c2)CCC1 as the compound, how does the Activity [1] read?
Its Activity is 18.7%.

For O=C(Nc1cc(Cl)c(O)cc1O)C1(c2ccc(Br)cc2)CCC1, which Activity [1] is on record?
The Activity was 31.3%.

With O=C(Nc1cc(Cl)c(O)cc1O)C1(c2ccc(Cl)cc2)CCC1 as the compound, how does the Activity [1] read?
The Activity was 29.2%.

Which Activity [1] does the source give for CCCCc1ccc(C2(C(=O)Nc3cc(Cl)c(O)cc3O)CCC2)cc1 here?
The Activity was 22.2%.

With O=C(Nc1cc(Cl)c(O)cc1O)C1(c2cccc(Cl)c2)CCC1 as the compound, how does the Activity [1] read?
The Activity was 16.9%.

Which Activity [1] does the source give for O=C(Nc1cc(Cl)c(O)cc1O)C1(c2ccc([N+](=O)[O-])cc2)CCC1 here?
The Activity was 46.9%.

For O=C(Nc1cc(Cl)c(O)cc1O)C1(c2cccc(C(F)(F)F)c2)CCC1, which Activity [1] is on record?
The Activity was 29.8%.

For O=C(Nc1cc(Cl)c(O)cc1O)C1(c2c(F)cccc2F)CCC1, which Activity [1] is on record?
Its Activity is 15.2%.

Which Activity [1] does the source give for O=C(Nc1cc(Cl)c(O)cc1O)C1(c2ccccc2Br)CCC1 here?
The Activity was 21.6%.

Which Activity [1] does the source give for O=C(Nc1cc(Cl)c(O)cc1O)C1(c2ccc(O)cc2)CCC1 here?
The Activity was 17.8%.

With O=C(Nc1cc(Cl)c(O)cc1O)C1(c2ccc3ccccc3c2)CCC1 as the compound, how does the Activity [1] read?
Its Activity is 18.4%.

With O=C(Nc1cc(Cl)c(O)cc1O)C1(c2cccc(O)c2)CCC1 as the compound, how does the Activity [1] read?
Its Activity is 25.8%.

For O=C(Nc1cc(Cl)c(O)cc1O)C1(c2cccc(Oc3ccccc3)c2)CCC1, which Activity [1] is on record?
The Activity was 17.3%.

For O=C(Nc1cc(Cl)c(O)cc1O)C1(c2cc(C(F)(F)F)cc(C(F)(F)F)c2)CCC1, which Activity [1] is on record?
Its Activity is 61.9%.

For CCCCc1cccc(C2(C(=O)Nc3cc(Cl)c(O)cc3O)CCC2)c1, which Activity [1] is on record?
The Activity was 18.2%.

For O=C(Nc1cc(Cl)c(O)cc1O)C1(c2ccccc2Cl)CCC1, which Activity [1] is on record?
The Activity was 16.9%.

With O=C(Nc1cc(Cl)c(O)cc1O)C1(c2c(Cl)cccc2Cl)CCC1 as the compound, how does the Activity [1] read?
The Activity was 15.4%.

Which results are given for O=C(Nc1cc(Cl)c(O)cc1O)C1(c2ccccc2)CCC1?
Kd [2]: 13 µM; inhibition [3]: Active; IC50 [4]: 4.95 µM; Activity [5]: Non-toxic; Activity [1]: 14.4%; inhibition [6]: Active; inhibition [7]: Active; inhibition [8]: Dose-dependent effect

For O=C(Nc1cc(Cl)c(O)cc1O)C1(c2ccc([N+](=O)[O-])cc2[N+](=O)[O-])CCC1, which Activity [1] is on record?
The Activity was 26.1%.

For O=C(Nc1cc(Cl)c(O)cc1O)C1(c2cccc3ccccc23)CCC1, which Activity [1] is on record?
The Activity was 39%.
